Results: ChEMBL document CHEMBL4304816, “A Novel Biphenyl-based Chemotype of Retinoid X Receptor Ligands Enables Subtype and Heterodimer Preferences” (ACS Med Chem Lett, 2019)
The source made the active and inactive calls. The calls are words filed in the database; no cut-off is given here.

Assays:
Type in all cases: cell-based
[1] = target: T1, Retinoic acid receptor RXR-alpha (Homo sapiens) (UniProt P19793); assay: Agonist activity at Gal4-LBD fused RXRalpha (unknown origin) expressed in HEK293T cells assessed as fold activation after 14 to 16 hrs by dual-Glo luciferase assay relative to untreated control
T1 sequence (whole entry): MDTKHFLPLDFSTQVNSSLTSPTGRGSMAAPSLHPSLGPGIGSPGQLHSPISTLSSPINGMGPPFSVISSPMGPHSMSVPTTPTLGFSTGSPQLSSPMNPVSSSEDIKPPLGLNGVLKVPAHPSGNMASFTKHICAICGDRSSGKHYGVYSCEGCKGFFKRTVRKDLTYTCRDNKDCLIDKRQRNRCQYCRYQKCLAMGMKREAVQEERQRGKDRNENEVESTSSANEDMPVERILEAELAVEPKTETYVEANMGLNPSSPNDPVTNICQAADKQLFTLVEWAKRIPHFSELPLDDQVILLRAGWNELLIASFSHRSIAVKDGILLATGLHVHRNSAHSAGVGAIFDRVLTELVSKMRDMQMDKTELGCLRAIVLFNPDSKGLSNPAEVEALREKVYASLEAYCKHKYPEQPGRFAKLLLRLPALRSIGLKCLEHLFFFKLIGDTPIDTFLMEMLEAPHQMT
Outline: (§1)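 Gal4-hybrid RXRα/β/γ reporter gene assays in HEK293T cells. Fold activation is the maximal fold activation versus 0.1% DMSO.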

[2] = target: T2, Retinoic acid receptor RXR-beta (Homo sapiens) (UniProt P28702); assay: Agonist activity at Gal4-LBD fused RXRbeta (unknown origin) expressed in HEK293T cells assessed as fold activation after 14 to 16 hrs by dual-Glo luciferase assay relative to untreated control; outline: as §1
T2 sequence (whole entry): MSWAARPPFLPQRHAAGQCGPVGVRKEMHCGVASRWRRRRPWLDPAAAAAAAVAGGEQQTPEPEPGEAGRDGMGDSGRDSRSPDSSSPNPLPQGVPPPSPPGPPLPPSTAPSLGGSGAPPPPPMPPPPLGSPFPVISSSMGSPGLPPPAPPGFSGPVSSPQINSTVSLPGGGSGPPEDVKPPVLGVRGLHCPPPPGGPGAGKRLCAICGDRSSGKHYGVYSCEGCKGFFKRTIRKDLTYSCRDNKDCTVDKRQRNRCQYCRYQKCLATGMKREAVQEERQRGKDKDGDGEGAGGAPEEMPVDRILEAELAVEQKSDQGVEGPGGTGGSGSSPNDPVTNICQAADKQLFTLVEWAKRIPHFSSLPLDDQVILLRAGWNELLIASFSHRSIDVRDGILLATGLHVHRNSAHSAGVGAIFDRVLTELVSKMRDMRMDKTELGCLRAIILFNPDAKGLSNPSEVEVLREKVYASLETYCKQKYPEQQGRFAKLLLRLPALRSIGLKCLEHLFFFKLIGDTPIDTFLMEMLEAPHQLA

[3] = target: T3, Retinoic acid receptor RXR-gamma (Homo sapiens) (UniProt P48443); assay: Agonist activity at Gal4-LBD fused RXRgamma (unknown origin) expressed in HEK293T cells at 20 uM after 14 to 16 hrs by dual-Glo luciferase assay
T3 sequence (whole entry): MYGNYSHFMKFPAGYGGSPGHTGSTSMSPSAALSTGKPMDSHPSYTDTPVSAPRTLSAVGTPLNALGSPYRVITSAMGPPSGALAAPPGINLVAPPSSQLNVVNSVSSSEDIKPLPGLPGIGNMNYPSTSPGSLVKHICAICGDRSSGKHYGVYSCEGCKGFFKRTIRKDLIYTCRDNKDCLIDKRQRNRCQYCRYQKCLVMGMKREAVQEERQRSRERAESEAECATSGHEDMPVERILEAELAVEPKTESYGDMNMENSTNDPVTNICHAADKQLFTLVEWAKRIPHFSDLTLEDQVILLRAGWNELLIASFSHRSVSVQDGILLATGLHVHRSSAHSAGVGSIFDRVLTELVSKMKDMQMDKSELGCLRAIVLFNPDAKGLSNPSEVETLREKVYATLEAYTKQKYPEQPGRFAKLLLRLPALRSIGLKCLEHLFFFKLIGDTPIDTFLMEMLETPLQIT

[4] = target: T4, Retinoic acid receptor RXR-beta (Homo sapiens, UniProt P28702); assay: Agonist activity at Gal4-LBD fused RXRbeta (unknown origin) expressed in HEK293T cells after 14 to 16 hrs by dual-Glo luciferase assay; outline: as §1
T4 sequence (P28702 whole entry): T2 sequence (whole entry)

[5] = target: T5, Retinoic acid receptor RXR-alpha (Homo sapiens, UniProt P19793); assay: Agonist activity at Gal4-LBD fused RXRalpha (unknown origin) expressed in HEK293T cells after 14 to 16 hrs by dual-Glo luciferase assay; outline: as §1
T5 sequence (P19793 whole entry): T1 sequence (whole entry)

[6] = target: T3, Retinoic acid receptor RXR-gamma (Homo sapiens); assay: Agonist activity at Gal4-LBD fused RXRgamma (unknown origin) expressed in HEK293T cells assessed as fold activation at 10 uM after 14 to 16 hrs by dual-Glo luciferase assay relative to untreated control; outline: as §1
[7] = target: T1, Retinoic acid receptor RXR-alpha (Homo sapiens); assay: Agonist activity at Gal4-LBD fused RXRalpha (unknown origin) expressed in HEK293T cells assessed as fold activation at 10 uM after 14 to 16 hrs by dual-Glo luciferase assay relative to untreated control; outline: as §1
[8] = target: T2, Retinoic acid receptor RXR-beta (Homo sapiens); assay: Agonist activity at Gal4-LBD fused RXRbeta (unknown origin) expressed in HEK293T cells assessed as fold activation at 10 uM after 14 to 16 hrs by dual-Glo luciferase assay relative to untreated control; outline: as §1
[9] = target: T3, Retinoic acid receptor RXR-gamma (Homo sapiens); assay: Agonist activity at Gal4-LBD fused RXRgamma (unknown origin) expressed in HEK293T cells at 10 uM after 14 to 16 hrs by dual-Glo luciferase assay
[10] = target: T1, Retinoic acid receptor RXR-alpha (Homo sapiens); assay: Agonist activity at Gal4-LBD fused RXRalpha (unknown origin) expressed in HEK293T cells at 10 uM after 14 to 16 hrs by dual-Glo luciferase assay
[11] = target: T2, Retinoic acid receptor RXR-beta (Homo sapiens); assay: Agonist activity at Gal4-LBD fused RXRbeta (unknown origin) expressed in HEK293T cells at 10 uM after 14 to 16 hrs by dual-Glo luciferase assay
[12] = target: T3, Retinoic acid receptor RXR-gamma (Homo sapiens); assay: Agonist activity at Gal4-LBD fused RXRgamma (unknown origin) expressed in HEK293T cells assessed as fold activation after 14 to 16 hrs by dual-Glo luciferase assay relative to untreated control; outline: as §1
[13] = target: T6, Retinoic acid receptor RXR-gamma (Homo sapiens, UniProt P48443); assay: Agonist activity at Gal4-LBD fused RXRgamma (unknown origin) expressed in HEK293T cells after 14 to 16 hrs by dual-Glo luciferase assay; outline: as §1
T6 sequence (P48443 whole entry): T3 sequence (whole entry)

[14] = target: T1, Retinoic acid receptor RXR-alpha (Homo sapiens); assay: Agonist activity at Gal4-LBD fused RXRalpha (unknown origin) expressed in HEK293T cells assessed as fold activation at 20 uM after 14 to 16 hrs by dual-Glo luciferase assay relative to untreated control; outline: as §1
[15] = target: T2, Retinoic acid receptor RXR-beta (Homo sapiens); assay: Agonist activity at Gal4-LBD fused RXRbeta (unknown origin) expressed in HEK293T cells assessed as fold activation at 20 uM after 14 to 16 hrs by dual-Glo luciferase assay relative to untreated control; outline: as §1
[16] = target: T3, Retinoic acid receptor RXR-gamma (Homo sapiens); assay: Agonist activity at Gal4-LBD fused RXRgamma (unknown origin) expressed in HEK293T cells assessed as fold activation at 20 uM after 14 to 16 hrs by dual-Glo luciferase assay relative to untreated control; outline: as §1
[17] = target: T2, Retinoic acid receptor RXR-beta (Homo sapiens); assay: Agonist activity at Gal4-LBD fused RXRbeta (unknown origin) expressed in HEK293T cells at 30 uM after 14 to 16 hrs by dual-Glo luciferase assay
[18] = target: T3, Retinoic acid receptor RXR-gamma (Homo sapiens); assay: Agonist activity at Gal4-LBD fused RXRgamma (unknown origin) expressed in HEK293T cells at 30 uM after 14 to 16 hrs by dual-Glo luciferase assay
[19] = target: T1, Retinoic acid receptor RXR-alpha (Homo sapiens); assay: Agonist activity at Gal4-LBD fused RXRalpha (unknown origin) expressed in HEK293T cells at 30 uM after 14 to 16 hrs by dual-Glo luciferase assay

| fold change (FC) [1] | fold change (FC) [2] | EC50 [4] | EC50 [5] | Activity [9] | Activity [10] | Activity [11] | Structure (SMILES) | other results |
| --- | --- | --- | --- | --- | --- | --- | --- | --- |
| 19 | 35 | 12.8 µM | 18 µM |  |  |  | CC(C)(C)c1cccc(-c2ccc(C(=O)O)cc2)c1 | Activity [3]: inactive |
| 31 | 84 | 3.1 µM | 3.7 µM | inactive |  |  | CC(C)(C)c1cc(-c2cccc(C(=O)O)c2)cc(C(C)(C)C)c1 | fold change (FC) [6]: 4; fold change (FC) [7]: 32; fold change (FC) [8]: 82 |
|  |  |  |  | inactive | inactive | inactive | Cc1cc(C(=O)O)ccc1-c1cc(C(C)(C)C)cc(C(C)(C)C)c1 |  |
|  |  |  |  | inactive | inactive | inactive | CC(C)(C)c1cc(-c2ccc(C(=O)O)cn2)cc(C(C)(C)C)c1 |  |
| 50 | 122 | 3.7 µM | 3.1 µM |  |  |  | O=C(O)c1ccc(-c2cc(C(F)(F)F)cc(C(F)(F)F)c2)cc1 | fold change (FC) [6]: 10; fold change (FC) [12]: 25; fold change (FC) [7]: 48; fold change (FC) [8]: 120; EC50 [13]: 12.5 µM |
| 38 | 68 | 13 µM | 9.3 µM |  |  |  | O=C(O)c1ccc(-c2cc(Cl)cc(Cl)c2)cc1 | fold change (FC) [14]: 33; EC50 [13]: > 30 µM; fold change (FC) [15]: 60; fold change (FC) [16]: 3 |
| 4.8 |  |  | 25.4 µM |  |  |  | COc1cc(OC)cc(-c2ccc(C(=O)O)cc2)c1 | Activity [17]: inactive; Activity [18]: inactive |
|  |  |  |  | inactive | inactive | inactive | CC(C)(C)c1cc(-c2ccc(C(=O)O)nc2)cc(C(C)(C)C)c1 |  |
|  |  |  |  |  |  |  | COc1cccc(-c2ccc(C(=O)O)cc2)c1 | Activity [17]: inactive; Activity [19]: inactive; Activity [18]: inactive |
| 11 | 33 | 6.7 µM | 3.4 µM |  |  |  | CCc1cc(CC)cc(-c2ccc(C(=O)O)cc2)c1 | Activity [3]: inactive |
